From publication PMC3786204 (Journal of immunology (Baltimore, Md. : 1950), 2013)

Experiments:
Type in all cases: cell-based, human
DC [1] = assay: DC maturation, surface CD86 by flow cytometry; details: 48h; for Effect on CTL-induced DC maturation (CD86 enhancement): PLN9 expressing DC + CTL, sTNF-R1 0.1 μg/ml, sIFNγ-R1 1 μg/ml
How it was run: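 Day 5 autologous immature DC were co-cultured for 48h with TLN9-specific CTL (2×10^5 cells/well) plus variant peptide PLN9 (1 μg/ml), with or without blockers sTNF-RI (0.1 μg/ml) or IFNγ-R1 (1 μg/ml). Controls were TNF-α (50 ng/ml)-matured DC and peptide-exposed DC without CTL. DC surface CD86 was measured by flow cytometry.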

DC [2] = assay: DC IL-12p70 producing capacity after CD40L stimulation; details: exogenous TNF-α 50 ng/ml, 48h, then CD40L stimulation
[3] = test system: Gag77–85 reactive CTL from HIV-1 positive donor; assay: Surface CD8 expression on memory CTL expanded from HIV-1 positive donor PBMC; details: CTL expanded from PBMC 6 months post seroconversion
DENV3 specific CTL = assay: Surface CD8 expression on DENV3 epitope specific CTL; details: CTL primed against DENV3 NS3 399–407 KLNDWDFVV
How it was run: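 CD8+ T cells were negatively selected from HIV-1-seronegative HLA-A*0201 donors and plated at 7.5×10^5/well. They were primed with DENV3 epitope-pulsed αDC1 (7.5×10^4/well) plus γ-irradiated J558-CD40L cells (5×10^4/well). rhIL-2 (50 IU/ml), rhIL-7 (10 ng/ml) and rhIL-15 (1 ng/ml) were added at day 4. CTL were tested against serotype-variant peptides, with CD8 read by flow cytometry.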

[4] = test system: HIV-1 p24 Gag151–159 specific CTL; assay: Surface CD8 expression on peptide reactive CTL; details: TLN9-specific CTL, gated on IFN-γ producing cells; CTL lines from 5 donors
How it was run: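 CTL lines were primed in vitro from 5 HIV-1-naïve donors and maintained with IL-2 (200 IU/ml) and IL-7 (10 ng/ml). They were restimulated with peptide variants and assessed by intracellular cytokine staining with anti-CD28/CD49d and Golgistop/Golgiplug. CD8 MFI was read on IFN-γ-producing cells by multiparameter flow cytometry. Statistics used one-way ANOVA with Tukey post hoc test.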

[5] = test system: autologous pre-activated CD4+ T cells; assay: CTL cytotoxicity against peptide-pulsed CD4+ T cell targets; details: targets pulsed with 1 μg/mL peptide, 18h co-culture
How it was run: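 Targets: PBMC activated 5 days with PHA (1μg/ml) and rIL-2 (100 IU/ml), then CD4+ cells negatively selected, pulsed 1 h with 1μg/mL peptide and washed. Co-cultured with CTL 18h at 37°C at CTL:target 3:1, 1:1, 0.3:1 and 0:1. Stained for CD4/CD8, fixed/permeabilized, 7-AAD 20 min at 37°C. Linear 7-AAD on singlet CD4+ events scored G1, S/G2 and sub-G1 fractions. 4 experiments.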

autologous iDC [6] = assay: 4 h 51Cr-release cytotoxicity assay; details: 1 μg/ml peptide, TLN9-specific CTL
How it was run: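 Targets were autologous iDC, generated by culturing monocytes 5–7 days in IMDM with 10% FBS, GM-CSF and IL-4 (both 1000 IU/ml), then peptide-pulsed. Effectors were CTL primed in vitro from CD8+ T cells of HIV-1-seronegative HLA-A*0201 donors, using peptide-pulsed αDC1. Lysis was read by standard 4 h 51Cr release.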

iDC = assay: Microscopy of iDC:CTL co-cultures; details: 24 h co-culture, light microscopy
How it was run: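 CTL (2×10^5 cells/well) were added to day-5 autologous iDC cultures with 1 μg/ml irrelevant, priming or variant 9mer peptide. Co-cultures were examined by light microscopy after 24h. For SEM, cells grew on glass coverslips removed at 24h, fixed in 2.5% glutaraldehyde in PBS and post-fixed in 1% aqueous osmium tetroxide.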

autologous iDC [7] = assay: Flow cytometry viability and recovery of iDC in CTL:DC co-cultures; details: CTL and iDC co-culture, 6h, 3:1 CTL:DC
How it was run: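 CTL were added to day-5 autologous iDC for 6h at 3:1 (CTL:DC). Cultures had no peptide, irrelevant control, priming or variant peptide; titration used decreasing cognate peptide down to .001 μg/ml. Cell loss came from recovered cell-type ratios gated by light scatter and CD3 (T cells) or CD86 (DC). Viability of DC-gated events used LIVE/DEAD Aqua. Three experiments, ± standard error.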

## TNF-α
DC [1]; exogenous TNF-α 50 ng/ml
  CD86 expression of DC matured with the factor: high levels of CD86
DC [2]
  IL-12p70 producing ability of DC matured with the factor: curtailed

## SLFNTVATL
[3]
  CD8 expression on reactive CTL: down-regulation occurred

## RTNDWDFVV
DENV3 specific CTL
  CD8 expression on reactive CTL: CD8 expression was maintained

## KLTDWDFVV
DENV3 specific CTL
  CD8 expression on reactive CTL: CD8 expression was maintained

## PLNAWVKVV [PLN9]
[4]
  Surface expression of CD8 on peptide reactive CTL: maintained
[5]
  Killing of peptide-labeled CD4+ T cell targets by TLN9-specific CTL: not effectively killed
Autologous iDC [6]
  CTL lytic activity against peptide-labeled iDC: dramatically reduced
iDC
  DC morphology / survival in co-culture with CTL: pronounced webbed network of long cellular extensions

## KLNDWDFVV [reference compound]
DENV3 specific CTL
  CD8 expression on reactive CTL: down-regulation of CD8

## TLNAWVKVV [TLN9]
[4]
  Surface expression of CD8 on peptide reactive CTL: decreased
Autologous iDC [6]
  CTL lytic activity against peptide-labeled iDC: showed lytic activity
Autologous iDC [7]
  Peptide concentration at which a substantial drop in killing occurs: .001 µg/mL
iDC
  DC morphology / survival in co-culture with CTL: failed to survive

B1: sIFNγ-rec1: soluble IFN-γ receptor 1, IFN-γ blocker (protein, UniProt P15260 18-245, looked up)
extracellular domain: EMGTADLGPSSVPTPTNVTIESYNMNPIVYWEYQIMPQVPVFTVEVKNYGVKNSEWIDACINISHHYCNISDHVGDPSNSLWVRVKARVGQKESAYAKSEEFAVCRDGKIGPPKLDIRKEEKQIMIDIFHPSVFVNGDEQEVDYDPETTCYIRVYNVYVRMNGSEIQYKILTQKEDDCDEIQCQLAIPVSSLNSQYCVSAEGVLHVWGVTTEKSKEVCITIFNSSIKG
modifications: extracellular domain
DC [1]
  Effect on CTL-induced DC maturation (CD86 enhancement): did not inhibit

B2: sTNF-rec1: Human soluble TNF receptor I, TNF-α blocker (protein, UniProt P19438 30-211, looked up)
extracellular domain: LVPHLGDREKRDSVCPQGKYIHPQNNSICCTKCHKGTYLYNDCPGPGQDTDCRECESGSFTASENHLRHCLSCSKCRKEMGQVEISSCTVDRDTVCGCRKNQYRHYWSENLFQCFNCSLCLNGTVHLSCQEKQNTVCTCHAGFFLRENECVSCSNCKKSLECTKLCLPQIENVKGTEDSGTT
modifications: extracellular domain
DC [1]
  Effect on CTL-induced DC maturation (CD86 enhancement): partially reduced
